ChEMBL document CHEMBL4376838, “Discovery of Novel Celastrol Derivatives as Hsp90-Cdc37 Interaction Disruptors with Antitumor Activity” (J Med Chem, 2019)
Activity calls are given as the source filed them. The calls are words filed in the database; no cut-off is given here.

How the values were obtained:
A549 [1] = assay: Induction of cell cycle arrest in human A549 cells assessed as increase in accumulation at G0/G1 phase incubated for 24 hrs by PI staining based flow cytometric analysis; assay type: functional
Method in brief: (§1)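 A549 cells (4×10^5 per 6 cm dish) were grown 24 h, then exposed to compound (0.2, 0.4, 0.8 μM) or DMSO for 24 h. Cells fixed in 75% ethanol at −20 °C for at least 12 h, treated with RNase A at 37 °C for 30 min, then stained with PI for 15 min in the dark. Analysed by flow cytometry, mean ± SD, n = 3.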

A549 [2] = assay: Induction of mitochondrial membrane potential loss in human A549 cells assessed as cells with depolarized mitochondria by measuring increase in J-monomer green fluorescence intensity at 0.4 uM incubated for 24 hrs by JC1 staining based fluorescence microscopic method (reference value: 1.5%); assay type: functional
[3] = target: T1, Hsp90 co-chaperone Cdc37 (Homo sapiens) (UniProt Q16543); assay: Binding affinity to recombinant Cdc37 (unknown origin) assessed as inhibition of biotin labeled 3-[3-cyano-3-(4-fluorophenyl)prop-2-enoyl]oxypropyl(2R,4aS,6aR,6aS,14aS,14bR)-10-hydroxy-2,4a,6a,6a,9,14a-hexamethyl-11-oxo-1,3,4,5,6,13,14,14b-octahydropicene-2-carboxylate binding to enzyme at 0.25 to 0.5 uM incubated with compound for 2 hrs before or after incubation with biotin labeled 3-[3-cyano-3-(4-fluorophenyl)prop-2-enoyl]oxypropyl(2R,4aS,6aR,6aS,14aS,14bR)-10-hydroxy-2,4a,6a,6a,9,14a-hexamethyl-11-oxo-1,3,4,5,6,13,14,14b-octahydropicene-2-carboxylate for 2 hrs by pull down assay based immunoblot analysis
T1 sequence (whole entry): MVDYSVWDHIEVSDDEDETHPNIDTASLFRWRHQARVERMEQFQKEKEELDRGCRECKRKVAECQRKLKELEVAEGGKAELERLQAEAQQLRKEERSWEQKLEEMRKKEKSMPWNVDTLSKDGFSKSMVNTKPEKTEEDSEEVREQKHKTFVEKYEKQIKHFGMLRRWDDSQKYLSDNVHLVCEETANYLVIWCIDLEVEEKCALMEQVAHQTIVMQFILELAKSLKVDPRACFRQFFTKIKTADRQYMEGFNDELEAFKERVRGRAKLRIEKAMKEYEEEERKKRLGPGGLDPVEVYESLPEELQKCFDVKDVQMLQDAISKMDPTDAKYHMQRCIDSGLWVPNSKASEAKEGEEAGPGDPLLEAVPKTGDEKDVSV
Method in brief: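 Recombinant Cdc37 ([…]) incubated with varying compound concentrations for 2 h, either before or after a 2 h incubation with biotinylated probe (0.5 μM) at 10 °C. Biotin alone served as control. Probe-bound protein captured on streptavidin beads, and input and bound fractions immunoblotted.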

HOS = assay: Antiproliferative activity against human HOS cells assessed as inhibition of cell growth incubated for 48 hrs by MTT assay; assay type: functional, cell-based
Method in brief: (§2)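 MTT read-out. Cells seeded at 5.0 × 10⁴ cells/ml and cultured 24 h, then exposed to the drug over a range of concentrations for 48 h, with matching DMSO as control. MTT (5 mg/ml) added for 4 h, supernatant removed, formazan dissolved in DMSO, OD read at 570 nm. Run in triplicate, mean ± SD (n = 3).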

A549 [4] = assay: Antiproliferative activity against human A549 cells assessed as inhibition of cell growth at 1.5 uM incubated for 48 hrs by MTT assay relative to control; assay type: functional; settings: A549, 48 h, read-out: GI
A549 [5] = assay: Induction of mitochondrial membrane potential loss in human A549 cells assessed as cells with depolarized mitochondria by measuring increase in J-monomer green fluorescence intensity at 0.2 uM incubated for 24 hrs by JC1 staining based fluorescence microscopic method (reference value: 1.5%); assay type: functional
A549 [6] = assay: Induction of apoptosis in human A549 cells assessed as early apoptotic cells at 0.6 uM incubated for 48 hrs by Annexin V-FITC and PI staining based flow cytometric analysis (reference value: 0.5%); assay type: functional
HepG2 = assay: Antiproliferative activity against human HepG2 cells assessed as inhibition of cell growth incubated for 48 hrs by MTT assay; assay type: functional, cell-based; settings: HepG2, 48 h; method in brief: as §2
[7] = target: T1, Hsp90 co-chaperone Cdc37 (Homo sapiens); assay: Binding affinity to Cdc37 in human A549 cells assessed as inhibition of HSP90-Cdc37 interaction by measuring increase in BAX protein level at 1.25 to 5 uM incubated for 12 hrs by Western blot analysis; assay type: cell-based
Method in brief: (§3)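 A549 cells (5×10^5 per 6 cm dish) were allowed to settle 12 h, then treated with DMSO or compound at the indicated concentrations for 12 h. Lysates were adjusted to 3 mg/ml protein by BCA and resolved on 10% SDS-PAGE, then Western blotted. β-actin or Hsp90 served as the loading control. Three separate experiments, mean ± SD.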

A549 [8] = assay: Induction of cell cycle arrest in human A549 cells assessed as accumulation at S phase at 0.4 uM incubated for 24 hrs by PI staining based flow cytometric analysis (reference value: 27.59%); assay type: functional; method in brief: as §1
A549 [9] = assay: Induction of cell cycle arrest in human A549 cells assessed as accumulation at G1 phase at 0.4 uM incubated for 24 hrs by PI staining based flow cytometric analysis (reference value: 60.14%); assay type: functional; method in brief: as §1
[10] = target: T1, Hsp90 co-chaperone Cdc37 (Homo sapiens); assay: Binding affinity to Cdc37 in human A549 cells assessed as inhibition of HSP90-Cdc37 interaction by measuring decrease in CDK4 protein level at 5 uM incubated for 12 hrs by Western blot analysis; assay type: cell-based
Method in brief: (§4)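 A549 cells seeded 5×10^5 per 6 cm dish, grown 12 h, then exposed to compound or DMSO for 12 h. Lysates adjusted to 3 mg/ml protein (BCA), run on 10% SDS-PAGE, immunoblotted for p-Akt and Cdk4. Band levels quantified against Hsp90 loading control. Three separate experiments, mean ± SD.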

[11] = target: T1, Hsp90 co-chaperone Cdc37 (Homo sapiens); assay: Inhibition of Cdc37 in human A549 cells assessed as disruption of HSP90 alpha-Cdc37 interaction by measuring decrease in Cdc37 protein level at 5 uM incubated for 6 hrs by immunoprecipitation based immunoblot analysis; assay type: cell-based
Method in brief: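 A549 cells (5×10^5 per 6 cm dish) were grown 24 h, then treated with 5 μM compound or DMSO for 6 h. Lysates were immunoprecipitated with Hsp90α antibody, and co-precipitated Cdc37 and Hsp90 were detected by Western blot. Mean ± SD, n = 3.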

MCF7 = assay: Antiproliferative activity against human MCF7 cells assessed as inhibition of cell growth incubated for 48 hrs by MTT assay; assay type: functional, cell-based; settings: MCF7, 48 h; method in brief: as §2
[12] = target: T1, Hsp90 co-chaperone Cdc37 (Homo sapiens); assay: Binding affinity to Cdc37 in human A549 cells assessed as inhibition of HSP90-Cdc37 interaction by measuring decrease in Akt phosphorylation level at 5 uM incubated for 12 hrs by Western blot analysis; assay type: cell-based; method in brief: as §4
A549 [13] = assay: Induction of apoptosis in human A549 cells assessed as early apoptotic cells at 1.2 uM incubated for 48 hrs by Annexin V-FITC and PI staining based flow cytometric analysis (reference value: 0.5%); assay type: functional
Method in brief: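 A549 cells (4×10^5 per 6 cm dish) cultured 24 h, then treated 48 h with compound or DMSO. Cells gently harvested, washed twice in cold PBS, resuspended in binding buffer with Annexin V and PI, stained 15 min at room temperature in the dark, analysed by flow cytometry. Mean ± SD, n = 3.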

[14] = target: T1, Hsp90 co-chaperone Cdc37 (Homo sapiens); assay: Binding affinity to Cdc37 in human A549 cells assessed as inhibition of HSP90-Cdc37 interaction by measuring decrease in Bcl2 protein level at 1.25 to 5 uM incubated for 12 hrs by Western blot analysis; assay type: cell-based; method in brief: as §3

Activity [3]: Active | IC50 (HepG2): 940 nM | inhibition [7]: Active | inhibition [10]: Active | inhibition [11]: Active | IC50 (MCF7): 640 nM | inhibition [12]: Active | inhibition [14]: Active
SMILES: CC1=C(O)C(=O)C=C2C1=CC=C1[C@@]2(C)CC[C@@]2(C)[C@@H]3C[C@](C)(C(=O)OCCCOC(=O)/C=C(\C#N)c4ccc(F)cc4)CC[C@]3(C)CC[C@]12C
Activity (A549 [1]): Dose-dependent effect | Activity (A549 [2]): 18.7% | IC50 (HOS): 900 nM | inhibition of growth at 1.5 µM (A549 [4]): 78.5% | Activity (A549 [5]): 15.7% | Activity (A549 [6]): 5.9% | Activity (A549 [8]): 23.34% | Activity (A549 [9]): 67.51% | Activity (A549 [13]): 7.4%
